Assay results from ChEMBL document CHEMBL1151199, “5-methylcoumaranones from Mutisia friesiana and their bioactivity” (2004).
Activity calls are given as the source filed them. No cut-off for these calls is given here.

Assays:
[1] = system: Cladosporium cucumerinum; assay: Antifungal activity against Cladosporium cucumerinum at 10 ug/spot after 2 to 3 days by bioautographic assay; format: functional
In short: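 TLC bioautography: samples spotted onto a TLC plate with graduated capillaries and assayed against the plant pathogen Cladosporium cucumerinum. Activity is read as the diameter (mm) of the inhibition zone around the spot. Benomyl served as the reference fungicide.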

[2] = system: Escherichia coli; assay: Antibacterial activity against Escherichia coli ATCC 25922 at 100 ug/disk after 48 hrs by standard paper sensitivity disk-agar plate method; format: functional, organism-based
In short: (§1)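 Agar in Petri dishes inoculated with the test organism (E. coli ATCC 25922, S. aureus ATCC 29213 or C. albicans BE 138/99). Samples were loaded at 100 µg per 5 mm paper disk, and the disks were placed on the agar. The read-out was the diameter of the inhibition zone in mm.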

[3] = system: Cladosporium cucumerinum; assay: Antifungal activity against Cladosporium cucumerinum at 100 ug/spot after 2 to 3 days by bioautographic assay; format: functional
In short: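 Each sample was dissolved at 10 mg ml-1 in CH2Cl2, and 10 µL was spotted onto a TLC plate by graduated capillary, giving 100 µg/spot. The plate was then assayed bioautographically against Cladosporium cucumerinum. Benomyl served as the reference fungicide, applied at 10 µg/spot. The read-out was the inhibition zone in mm.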

[4] = system: Staphylococcus aureus; assay: Antibacterial activity against Staphylococcus aureus ATCC 29213 at 100 ug/disk after 48 hrs by standard paper sensitivity disk-agar plate method; format: functional; conditions: ATCC 29213, 48 h, read-out: IZ; in short: as §1
[5] = system: Candida albicans; assay: Antifungal activity against Candida albicans BE 138/99 at 100 ug/disk after 48 hrs by standard paper sensitivity disk-agar plate method; format: functional, organism-based; in short: as §1
[6] = system: Staphylococcus aureus; assay: Antibacterial activity against Staphylococcus aureus ATCC 29213 at 10 ug/disk after 48 hrs by standard paper sensitivity disk-agar plate method; format: functional; conditions: ATCC 29213, 48 h, read-out: IZ

Structure (SMILES)	inhibition zone (IZ) [1] [mm]	Activity [2]	inhibition zone (IZ) [3] [mm]	zone of inhibition at 100 µg/disc [4] [mm]	Activity [5]	zone of inhibition at 10 µg/disc [6] [mm]
CCCCNC(=O)n1c(NC(=O)OC)nc2ccccc21 [BENOMYL]	20					
CC(C)=CCC/C(C)=C/CC1(O)Oc2cccc(C)c2C1=O (stereo not drawn) [MUTISICOUMARANONE A]		inactive	8	10	inactive	
CC(C)=CC(O)C(=O)/C(C)=C/CC/C(C)=C/CC1(O)Oc2cccc(C)c2C1=O (stereo not drawn) [MUTISICOUMARANONE B]		inactive	14	10	inactive	
C/C(=C\CC1(O)Oc2cccc(C)c2C1=O)CC/C=C(\C)C(=O)/C=C/C(C)(C)O (stereo not drawn) [MUTISICOUMARANONE C]		inactive	14	10	inactive	
CC(C)=CCC(O)/C(C)=C/CC/C(C)=C/CC1(O)Oc2cccc(C)c2C1=O (stereo not drawn) [MUTISICOUMARANONE D]		inactive	10	10	inactive	
CC1(C)S[C@@H]2[C@H](NC(=O)[C@H](N)c3ccccc3)C(=O)N2[C@H]1C(=O)O [AMPICILLIN]						14
